Results taken from paper PMC11144404 (Drug Design, Development and Therapy, 2024).

What was measured:
[1] = Steady-state plasma pharmacokinetics of HCTZ alone or with henagliflozin; type: in vivo, human
[2] = test system: healthy Chinese volunteers; assay: Safety and tolerability; type: in vivo, human; conditions: per treatment period
Procedure, shortened: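 12 enrolled healthy Chinese men aged 18–40 y with BMI 19–26 kg/m2. All had normal blood chemistry, haematology, urinalysis, vital signs and hepatitis/HIV serology, and stopped interfering medications 4 weeks before the study. Treatment-emergent adverse events were recorded as events and subjects for each treatment period (multiple-dose monotherapy with each drug, then co-administration). Drug relatedness was assessed.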

[3] = test system: healthy subjects and patients with T2DM; conditions: cited from earlier work
[4] = Steady-state plasma pharmacokinetics of henagliflozin alone or with HCTZ; type: in vivo, human
[5] = 2.5 mg dose group; cited from earlier work

SMILES | 90% CI of ratio of geometric means (combination: monotherapy) for AUCτ,ss ([1]; HCTZ, compared with bioequivalence interval) | Decrease of Css,max by co-administration ([1]; co-administration with henagliflozin vs HCTZ alone) [%] | All TEAEs, number of subjects ([2]; of 12 subjects) | Diarrhea, number of subjects ([2]; of 12 subjects) | Drug-related TEAEs, number of subjects ([2]; of 12 subjects) | Eczema, number of subjects ([2]; of 12 subjects) | Subjects reporting TEAEs ([2]; of 12 subjects) [%] | Thirst, number of subjects ([2]; of 12 subjects) | Benefit of 20 mg group compared with 5 mg and 10 mg groups (PK/PD) ([3]; 5–20 mg dosing range, healthy subjects and patients with T2DM) | Effect on blood glucose, blood electrolytes, or blood pressure ([3]; healthy people) | Increase of Css,max by co-administration ([4]; co-administration with HCTZ vs henagliflozin alone) [%] | 90% CI of ratio of geometric means (combination: monotherapy) for AUCτ,ss ([4]; henagliflozin, compared with bioequivalence interval) | Difference in AUC0-24h and Cmax between males and females [5] | Dizziness, number of subjects ([2]; of 12 subjects) | All TEAEs, number of subjects ([2]; of 12 subjects, listed as henagliflozin) | All TEAEs, number of events ([2]; figure in brackets) | Drug-related TEAEs, number of events ([2]; figure in brackets)
NS(=O)(=O)c1cc2c(cc1Cl)NCNS2(=O)=O [HCTZ, Hydrochlorothiazide] | within the bioequivalence interval of 0.80–1.25 | 19.41 | 11 | 2(2) | 11 | 0(0) | 91.7 | 10(10) |  |  |  |  |  |  |  |  | 
CCOc1ccc(Cc2cc([C@@]34OC[C@@](CO)(O3)[C@@H](O)[C@H](O)[C@H]4O)ccc2Cl)cc1F [Henagliflozin] |  |  | 4(4) | 2(2) |  | 1(1) | 33.3 |  | no significant benefit | no effect | 24.32 | fell between 0.80 and 1.25 | no statistical difference | 1(1) | 4 | four | all TEAEs were considered to be related to henagliflozin
